Laboratory results published in ChEMBL document CHEMBL1128208, “(3SR,4aRS,6SR,8aRS)-6-(1H-tetrazol-5-yl)decahydroisoquinoline-3-carboxylic acid, a novel, competitive, systemically active NMDA and AMPA receptor antagonist” (J Med Chem, 1995).
Several values for one entry are separate records, joined by “and”; a condition that tells them apart may be missing. Equal values may be shown once.

How the values were obtained:
Rattus norvegicus [1] = species on record: Rattus norvegicus; assay: Compound was evaluated against compound induced depolarization of NMDA receptor in rat cortical slice preparation; assay type: functional
Summary of the method: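 Cortical slice preparation in which depolarization was induced by 40 μM NMDA. Antagonism was measured as inhibition of this depolarization, and […].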

[2] = Compound was evaluated for high binding affinity towards glycine site on the NMDA receptor; set-up: species or system Rattus norvegicus
[3] = target: Glutamate receptor ionotropic AMPA (Homo sapiens, UniProt P42261+P42262+P42263+P48058); assay: Binding affinity against Ionotropic glutamate receptor AMPA using [3H]AMPA as a radioligand; assay type: protein-complex assay
Xenopus sp. [4] = species on record: Xenopus sp.; assay: Compound was evaluated for blocking of depolarization induced by 30 uM NMDA in xenopus oocytes injected with rat brain m-RNA
Xenopus sp. [5] = species on record: Xenopus sp.; assay: Compound was evaluated for blocking of depolarization induced by 30 uM AMPA in xenopus oocytes injected with rat brain m-RNA; assay type: functional, frog
Rattus norvegicus [6] = species on record: Rattus norvegicus; assay: Inhibitory activity against compound induced depolarization of Kainic acid receptor in rat cortical slice preparation; assay type: functional
Summary of the method: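 Cortical slice depolarizations evoked by 10 μM kainic acid. Test compound at concentrations up to 100 μM; the value is the IC50 for inhibition.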

Rattus norvegicus [7] = species on record: Rattus norvegicus; assay: Inhibitory activity against compound induced depolarization of NMDA receptor in rat cortical slice preparation; assay type: functional
Summary of the method: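 Cortical slice preparation. Depolarizations evoked by 40 μM NMDA; the value is the IC50 for inhibition of the NMDA response.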

Glutamate NMDA receptor = assay: Binding affinity against NMDA receptor using [3H]-CGS- 19755 as a radioligand in rat
Summary of the method: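 Displacement of the selective NMDA-site radioligand [3H]CGS 19755. Run in triplicate unless otherwise indicated; IC50 reported.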

Rattus norvegicus [8] = species on record: Rattus norvegicus; assay: Inhibitory activity against compound induced depolarization of AMPA receptor in rat cortical slice preparation; assay type: functional
Summary of the method: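 Cortical slice preparation. Depolarizations evoked by 40 μM AMPA or 40 μM quisqualic acid (QUIS); the value is the IC50 for inhibition of the agonist response.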

[9] = target: Glutamate receptor ionotropic kainate; assay: Binding affinity against Ionotropic glutamate receptor kainate using [3H]-Kainic acid as a radioligand; assay type: protein-complex assay
Summary of the method: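 Displacement of [3H]kainic acid from kainate receptor sites. Run in triplicate unless otherwise indicated; IC50 reported.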

[10] = Binding affinity towards glycine site on the NMDA receptor was determined; set-up: species or system Rattus norvegicus

SMILES	IC50 [3] [µM]	IC50 (Rattus norvegicus [6]) [µM]	IC50 (Rattus norvegicus [7]; Rattus norvegicus) [µM]	IC50 (Glutamate NMDA receptor) [µM]	IC50 (Rattus norvegicus [8]; Rattus norvegicus) [µM]	IC50 (Rattus norvegicus [7]) [µM]	IC50 [9] [µM]	IC50 (Rattus norvegicus [8]) [µM]	further results
O=C1Nc2cc(Cl)ccc2CC1[N+](=O)[O-] (centres undefined)	–	–	–	–	–	–	–	–	KbS (Rattus norvegicus [1]): 6.7 µM and 9.2 µM; IC50 [2]: 0.41 µM
O=[N+]([O-])c1ccc2cc(NS(=O)(=O)C(F)(F)F)c(O)nc2c1	–	–	–	–	–	–	–	–	Ki [3]: 0.6 µM; Ki (Xenopus sp. [4]): 0.62 µM; Ki (Xenopus sp. [5]): 0.37 µM
O=C(O)[C@H]1CC[C@H]2CN[C@H](C(=O)O)C[C@H]2C1 (racemic)	> 100	> 100	> 100	> 100	> 100	–	–	–	–
O=C(O)[C@@H]1C[C@H]2C[C@@H](c3nnn[nH]3)CC[C@H]2CN1 (racemic)	12.8	> 100	–	1.6	–	7.5	31.8	40.9	–
O=C(O)[C@@H]1C[C@H]2C[C@H](c3nnn[nH]3)CC[C@H]2CN1 (racemic)	> 100	–	65	38.4	> 100	–	> 100	–	–
O=C(O)[C@@H]1C[C@H]2C[C@@H](Cc3nnn[nH]3)CC[C@H]2CN1 (racemic)	84.5	> 100	1.4	0.82	> 100	–	> 100	–	–
O=C(O)[C@@H]1C[C@H]2C[C@@H](CCc3nn[nH]n3)CC[C@H]2CN1 (racemic) [TEZAMPANEL ANHYDROUS]	–	31.7	61.3	26.4	6	–	247	–	–
O=C(O)[C@@H]1C[C@H]2C[C@@H](c3nnn[nH]3)CC[C@H]2CN1 (stereo in doubt; (+)-6)	> 100	–	–	> 100	–	> 100	> 100	> 100	–
O=C(O)[C@@H]1C[C@H]2C[C@@H](c3nnn[nH]3)CC[C@H]2CN1 (stereo in doubt; (-)-6)	5.7	–	–	1	–	4.1	21	13.2	–
O=[N+]([O-])c1cc2nc(O)c(O)nc2cc1[N+](=O)[O-] [DNQX]	–	–	–	–	–	–	–	–	Ki [3]: 0.36 µM; Ki [10]: 0.39 µM
